These results are taken from ChEMBL document CHEMBL4130637, “25 S-Adamantyl-23-yne-26,27-dinor-1α,25-dihydroxyvitamin D3: Synthesis, Tissue Selective Biological Activities, and X-ray Crystal Structural Analysis of Its Vitamin D Receptor Complex” (J Med Chem, 2018).

Data set [1] deals with T1, Vitamin D3 receptor (Homo sapiens) (UniProt P11473).
T1 sequence (whole entry): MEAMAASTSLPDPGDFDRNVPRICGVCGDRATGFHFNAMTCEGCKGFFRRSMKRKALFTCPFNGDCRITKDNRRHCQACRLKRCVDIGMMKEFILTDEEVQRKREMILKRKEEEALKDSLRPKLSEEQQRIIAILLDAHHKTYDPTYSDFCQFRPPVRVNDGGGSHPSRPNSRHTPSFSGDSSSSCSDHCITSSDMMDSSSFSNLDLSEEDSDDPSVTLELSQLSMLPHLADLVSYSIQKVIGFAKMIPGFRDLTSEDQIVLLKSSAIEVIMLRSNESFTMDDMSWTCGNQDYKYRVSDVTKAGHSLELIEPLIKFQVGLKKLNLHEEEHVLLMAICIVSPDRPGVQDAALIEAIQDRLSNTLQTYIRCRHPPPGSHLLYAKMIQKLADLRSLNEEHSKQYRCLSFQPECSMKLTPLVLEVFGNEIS
Put plainly: Agonist activity at VDR in human HaCaT cells assessed as increase in CYP24A1 gene expression at 100 nM after 24 hrs by RT-PCR method relative to 1,25(OH)2D3. Type of data set: cell-based. The procedure, abridged:
(§1)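 Cells treated with ligand at 100 nM for 24 h. mRNA of the target gene measured by reverse transcription and quantitative real-time PCR. Expression given as percentage of that induced by an equal concentration of 1,25(OH)2D3. Significance tested versus vehicle control.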

The target of data set [2] is T1, Vitamin D3 receptor (Homo sapiens). Put plainly: Transactivation of VDR (unknown origin) expressed in HEK293 cells harboring TK-Spp X 3-LUC reporter plasmid after 24 hrs by luciferase reporter gene assay relative to 1,25(OH)2D3. Type of data set: cell-based. An outline of the steps: (§2)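 HEK293 cells transfected with pCMX-VDR and TKSpp × 3-LUC reporter. Cells treated with vehicle or ligand at 10-14 M to 10^-8 M for 24 h, then harvested. Luciferase activity assayed alongside β-galactosidase activity.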

Data set [3] has the same target. Put plainly: Agonist activity at VDR in human U937 cells assessed as increase in CYP24A1 gene expression at 100 nM after 24 hrs by RT-PCR method relative to 1,25(OH)2D3. The class given is cell-based. An outline of the steps: as §1
Data set [4] is described as follows: Drug uptake in human MG63 cells at 1 uM after 10 mins by HPLC analysis. The class given is ADME, cell-based. The settings on record: mg-63, 10 min. The procedure, abridged: (§3)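 MG63 cells cultured with compound (1 µM) in medium containing 10% FBS. Uptake sampled at 5 and 10 min, stability after 24 h of culture. Compound levels in cells and medium determined by HPLC.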

The nature of data set [5]: Drug uptake in human MG63 cells at 1 uM after 5 mins by HPLC analysis. Type of data set: ADME, cell-based. The settings on record: mg-63, 5 min. The procedure, abridged:
as §3

Data set [6] has as its target T1, Vitamin D3 receptor (Homo sapiens). Put plainly: Agonist activity at VDR in human SW480 cells assessed as increase in CYP24A1 gene expression at 100 nM after 24 hrs by RT-PCR method relative to 1,25(OH)2D3. The class given is cell-based. The procedure, abridged:
as §1

Data set [7] has the same target. The data set can be described thus: Agonist activity at VDR in HEK293 cells assessed as increase in CYP24A1 gene expression at 100 nM after 24 hrs by RT-PCR method relative to 1,25(OH)2D3. Type of data set: cell-based. An outline of the steps:
as §1

The target is the same in data set [8]. Put plainly: Transactivation of VDR (unknown origin) expressed in HEK293 cells harboring TK-Spp X 3-LUC reporter plasmid after 24 hrs by luciferase reporter gene assay relative to control. Type of data set: cell-based. An outline of the steps: as §2
(In general: Reporter assays use an easily measured gene product as a stand-in for the process of interest.)

Data set [9] shares this target. The data set can be described thus: Agonist activity at VDR in human MG63 cells assessed as increase in CYP24A1 gene expression at 100 nM after 24 hrs by RT-PCR method relative to 1,25(OH)2D3. Type of data set: cell-based. The procedure, abridged: as §1
The nature of data set [10]: Stability in human MG63 cells assessed as parent compound remaining at 1 uM after 24 hrs by HPLC analysis. The class given is ADME, cell-based, MG-63. The settings on record: read-out: Stability. The procedure, abridged: as §3
The nature of data set [11]: Drug degradation in human MG63 cells at 1 uM after 24 hrs by HPLC analysis. Type of data set: ADME, cell-based, MG-63. The settings on record: read-out: Drug degradation. An outline of the steps:
as §3

The target of data set [12] is T2, Vitamin D3 receptor (Homo sapiens, UniProt P11473).
T2 sequence (P11473 whole entry): T1 sequence (whole entry)
Put plainly: Transactivation of VDR (unknown origin) expressed in HEK293 cells harboring TK-Spp X 3-LUC reporter plasmid after 24 hrs by luciferase reporter gene assay. The class given is cell-based. An outline of the steps: as §2

Data set [13] concerns the target T1, Vitamin D3 receptor (Homo sapiens). Put plainly: Agonist activity at VDR in human U937 cells assessed as increase in CAMP gene expression at 100 nM after 24 hrs by RT-PCR method relative to 1,25(OH)2D3. The class given is cell-based. An outline of the steps: as §1
For data set [14], the target named is T2, Vitamin D3 receptor. Put plainly: Transactivation of VP16-tagged VDR (unknown origin) expressed in HEK293 cells harboring pCMX-GAL4-RXRalpha and MH100(UAS) X 4tk-LUC reporter plasmid assessed as increase in interaction with RXRalpha by […] reporter gene based mammalian two-hybrid assay. Type of data set: cell-based.
For data set [15], the target named is T1, Vitamin D3 receptor (Homo sapiens). Put plainly: Agonist activity at VDR in human MG63 cells assessed as increase in OCN gene expression at 100 nM after 24 hrs by RT-PCR method relative to 1,25(OH)2D3. The class given is cell-based. The procedure, abridged:
as §1

The target of data set [16] is T2, Vitamin D3 receptor. The data set can be described thus: Displacement of [26,27-Methyl-3H]-1,25(OH)2D3 from recombinant human GST-tagged VDR LBD (140 to 427 residues) expressed in Escherichia coli BL21 preincubated for 30 mins followed by radioligand addition measured after 20 hrs. The procedure, abridged:
(§4)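 GST-VDR fusion protein incubated with [3H]1,25(OH)2D3 plus unlabeled competitor over a range of concentrations. Values are means ± standard deviations of triplicate assays.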

Data set [17] concerns the target T2, Vitamin D3 receptor. Put plainly: Transactivation of VP16-tagged VDR (unknown origin) expressed in HEK293 cells harboring pCMX-GAL4-SRC-1 and MH100(UAS) X 4tk-LUC reporter plasmid assessed as increase in SRC-1 recruitment by […] reporter gene based mammalian two-hybrid assay. The class given is cell-based.
In data set [18] the target is T2, Vitamin D3 receptor. Put plainly: Transrepression of VP16-tagged VDR (unknown origin) expressed in HEK293 cells harboring pCMX-GAL4-NCoR and MH100(UAS) X 4tk-LUC reporter plasmid assessed as increase in NCoR recruitment by […] reporter gene based mammalian two-hybrid assay. Type of data set: cell-based.
Data set [19] addresses T1, Vitamin D3 receptor (Homo sapiens). Put plainly: Displacement of [26,27-Methyl-3H]-1,25(OH)2D3 from recombinant human GST-tagged VDR LBD (140 to 427 residues) expressed in Escherichia coli BL21 preincubated for 30 mins followed by radioligand addition measured after 20 hrs relative to 1,25(OH)2D3. An outline of the steps: as §4
The target is the same in data set [20]. Put plainly: Agonist activity at VDR in human SW480 cells assessed as increase in TRPV6 gene expression at 100 nM after 24 hrs by RT-PCR method relative to 1,25(OH)2D3. Type of data set: cell-based. The procedure, abridged:
as §1

For data set [21] the target is unchanged. The data set can be described thus: Agonist activity at VDR in human SW480 cells assessed as increase in E-cadherin gene expression at 100 nM after 24 hrs by RT-PCR method relative to 1,25(OH)2D3. Type of data set: cell-based. An outline of the steps:
as §1

The target is the same in data set [22]. The data set can be described thus: Agonist activity at VDR in human HaCaT cells assessed as increase in CAMP gene expression at 100 nM after 24 hrs by RT-PCR method relative to 1,25(OH)2D3. The class given is cell-based. The procedure, abridged: as §1

Calls of active or inactive are those of the source. The calls are words filed in the database; no cut-off is given here. A value given as a limit tells only on which side of the number the result lay.

Turning to `C=C1[C@H](O)CC(=C/C=C2\CCC[C@]3(C)[C@@H]([C@H](C)CC#C[C@@H](O)C45CC6CC(CC(C6)C4)C5)CC[C@@H]23)C[C@H]1O`, the Activity in data set [1] amounted to 30%; in data set [3] it was 85%; in data set [6], 50%; in data set [7], 100%; in data set [8] it was 170%; in [9], 58%. For the same compound, the Emax in data set [2] amounted to 81%. Moreover, the Drug uptake amounted to 9.7% in data set [4] and 6.1% in data set [5]. Besides, the remaining at 24 h, 1 µM in [10] was determined as 43%.
`C=C1/C(=C\C=C2/CCC[C@]3(C)[C@@H]([C@H](C)CCCC(C)(C)O)CC[C@@H]23)C[C@@H](O)C[C@@H]1O` [CALCITRIOL]: the Drug uptake in data set [4] is 2.3%; in [5], 3.4%. The metabolised at 24 h, 1 µM in data set [11] was determined as 30%. Also, in data set [10], the remaining at 24 h, 1 µM is 70%.
As to `C=C1/C(=C\C=C2/CCC[C@]3(C)[C@@H]([C@H](C)CC#C[C@H](O)C45CC6CC(CC(C6)C4)C5)CC[C@@H]23)C[C@@H](O)C[C@@H]1O`, the outcome in data set [1], in data set [13], in data set [3], in [6], in [7] and in [15] was Active. Besides, the result in data set [9] was Active. In addition, the EC50 is more than 5.69 nM at Vitamin D3 receptor [12], more than 1.2 nM on Vitamin D3 receptor [14] and more than 3.2 nM on Vitamin D3 receptor [17]. Moreover, the Drug uptake is 9.5% in data set [4] and 6.9% in data set [5]. The IC50 came out at 3.13 nM at Vitamin D3 receptor [16] and 1.75 nM on Vitamin D3 receptor [18]. The remaining at 24 h, 1 µM in data set [10] amounted to 90%. In addition, the inhibition in [19] came to 4%.
For the compound `C=C1/C(=C\C=C2/CCC[C@]3(C)[C@@H]([C@H](C)CC#C[C@@H](O)C45CC6CC(CC(C6)C4)C5)CC[C@@H]23)C[C@@H](O)C[C@@H]1O`, the Activity in [1] was determined as 7%; in [20] it was 22%; in [13] it was 96%; in data set [3] it was 54%; in data set [21], 12%; in data set [6] it was 8%. Moreover, the Activity in data set [7] is 160%; in [22], 24%; in data set [15], 64%; in [8] it was 90%; in [9], 44%. Moreover, the values for the EC50 on Vitamin D3 receptor [12], on Vitamin D3 receptor [14] and at Vitamin D3 receptor [17] were 0.03 nM, more than 0.14 nM and more than 1.2 nM, respectively. Besides, the Emax in data set [2] stood at 87%. Also, the Drug uptake in [4] came to 6%; in [5], 3.1%. In addition, the IC50 amounted to 0.24 nM on Vitamin D3 receptor [16] and 0.09 nM at Vitamin D3 receptor [18]. Further, the remaining at 24 h, 1 µM in data set [10] amounted to 49%. Further, the inhibition in [19] is 50%.

Broadly, the Emax is the maximal effect, on the per cent scale that the assay sets. The term EC50 denotes the concentration needed to bring the measured effect to its halfway point. In general, IC50 refers to the concentration that gives 50% inhibition. By inhibition is commonly meant the drop in the measured response relative to a control, in per cent.
